Consider ten molecules from ChEMBL document CHEMBL1142338, “Design, synthesis, cytoselective toxicity, structure-activity relationships, and pharmacophore of thiazolidinone derivatives targeting drug-resistant lung cancer cells” (J Med Chem, 2008).

Some results are limits rather than exact numbers.

The test system of experiment [1] is NCI-H460. As to the kind of experiment: Anticancer activity against paclitaxel resistant variant human H460 cells. It is filed as functional, cell-based. The gist of the method:
(§1)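 H460 and the paclitaxel-resistant, P-gp-overexpressing H460taxR line were grown in RPMI 1640 with 10% heat-inactivated FCS, penicillin and streptomycin, at 37 C in 5% CO2. Cells were seeded in 96-well plates, dosed next day from DMSO stocks (DMSO <1%, matched DMSO control), and stained with sulforhodamine B at 72 h. IC50 came from four-parameter logistic fits; at least three experiments.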

Experiment [2] in a line: Anticancer activity against human NHFB cells. It is filed as ADME, cell-based. The gist of the method:
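Normal human fibroblasts (NHFB) were kept in DMEM with 10% heat-inactivated FCS, penicillin and streptomycin, at 37 C in 5% CO2. They were seeded in 96-well plates and treated next day, with DMSO below 1% and a matched DMSO control. Sulforhodamine B readout was at 72 h, with viability taken relative to control. IC50 came from four-parameter logistic fits; unreached values were recorded as >100 µM because of the solubility/DMSO limit.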

In experiment [3] the test system is NCI-H460. Briefly: Anticancer activity against human H460 cells. It is filed as functional, cell-based. The gist of the method: as §1

Take `COc1ccc(N=C2NC(=O)/C(=C\c3ccc(N(C)C)cc3)S2)cc1`: the IC50 (as a rule, the concentration needed to halve the response being measured) in the experiment on NCI-H460 [1] is 1600 nM; in experiment [2], above 100 µM; in the experiment with NCI-H460 [3], 2520 nM.
Turning to `Cc1ccc(N=C2NC(=O)/C(=C\c3ccc(N(C)C)cc3)S2)cc1`, the IC50 in the experiment on NCI-H460 [1] is 820 nM; in experiment [2] it was above 100 µM; with NCI-H460 [3], 940 nM.
`CN(C)c1ccc(/C=C2/SC(=Nc3ccccc3)NC2=O)cc1`: the IC50 in the experiment on NCI-H460 [1] is 210 nM; in experiment [2] it was above 100 µM; in the experiment with NCI-H460 [3], 500 nM.
In the case of `Cc1ccccc1/N=C1\NC(=O)/C(=C\c2ccc(N(C)C)cc2)S1`, the figures for the IC50 (in the experiment on NCI-H460 [1]; in experiment [2]; with NCI-H460 [3]) were 540 nM, above 100 µM and 650 nM, respectively.
Turning to `O=C1N/C(=N\c2ccc(Cl)cc2)S/C1=C/c1ccccc1O`, the half-inhibitory concentration (IC50) is 1180 nM in the experiment on NCI-H460 [1], above 100 µM in experiment [2] and 1850 nM in the experiment on NCI-H460 [3].
The like results for `COc1ccc(/C=C2/S/C(=N/c3ccccc3C)NC2=O)cc1` were, in that order, 1700 nM, 195 µM and 1780 nM.
In the case of `CC(=O)Nc1ccc(/C=C2/S/C(=N/c3cccc(Cl)c3)NC2=O)cc1`, the IC50 in the experiment with NCI-H460 [1] was 1250 nM; in experiment [2], above 100 µM; with NCI-H460 [3], 1190 nM.
The like results for `CN(C)c1ccc(/C=C2/SC(=Nc3ccc(O)cc3)NC2=O)cc1` were, in that order, 1080 nM, above 100 µM and 1320 nM.
The like results for `CN(C)c1ccc(/C=C2/SC(=Nc3ccccc3Cl)NC2=O)cc1` were, in that order, 880 nM, above 100 µM and 730 nM.
On to `CN(C)c1ccc(/C=C2/S/C(=N/c3ccc(Cl)cc3)NC2=O)cc1`, for which the IC50 in the experiment with NCI-H460 [1] is 2930 nM; in experiment [2], above 100 µM; in the experiment with NCI-H460 [3], 2890 nM.
